Laboratory results: ChEMBL document CHEMBL1124751, “Synthesis of perfluoroalkylated xylitol ethers and esters: new surfactants for biomedical uses” (J Med Chem, 1990)
≈ marks a conversion by molar mass, not a printed value. Values belong to the compound of their own block, whether it stands above or below them.

Assays:
[1] = Solubility was determined; format: physicochemical
[2] = Growth inhibition towards Namalva Lymphoblastoid Cell Culture at the concentration of 0.2 g/L; format: functional
Summary of the method: (§1)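 Namalva lymphoblastoid suspension culture (RPMI with 10% fetal calf serum, 37 °C, 7% CO2). 2 mL medium at about 3.10^5 cells/mL was mixed with 2 mL test solution, in five flasks, with a reference series in parallel. Cells were counted after 4 days of incubation, and viability was read by Trypan Blue exclusion. Results are % vs controls.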

[3] = Growth and viability inhibition towards Namalva Lymphoblastoid Cell Culture after resowing at the concentration of 0.1 g/L and after detoxification on anionic exchanger; format: functional
Summary of the method: (§2)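 Namalva lymphoblastoid cells in suspension (RPMI, 10% fetal calf serum, 37 °C, 7% CO2). Five flasks per test, each with 2 mL medium at about 3.10^5 cells/mL plus 2 mL test solution, alongside a reference series. After 4 days the compound was removed. Cells were washed and resown in 4 mL medium, and growth and viability were reported as % vs controls.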

[4] = Hemolytic effect on human red blood cells when dispersed in Pluronic F-68 at the concentration of 40 g/10 g per L; format: functional
Summary of the method: (§3)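 Human erythrocytes were freed of plasma and buffy coat (3300 rpm, 10 min, 10 °C), washed three times in isotonic phosphate saline pH 7.4, then suspended at 1% hematocrit. 2 mL suspension plus an equal volume of surfactant dispersion in Pluronic F-68 / 9‰ NaCl (g compound/g Pluronic per L) was shaken 1 h at 37 °C. Hemolysis was scored visually (0 to ++++).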

[5] = Growth inhibition towards Namalva Lymphoblastoid Cell Culture at the concentration of 0.1 g/L; format: functional; summary of the method: as §1
[6] = Growth and viability inhibition towards Namalva Lymphoblastoid Cell Culture after resowing at the concentration of 0.2 g/L; format: functional; summary of the method: as §2
[7] = Viability inhibition towards Namalva Lymphoblastoid Cell Culture at the concentration of 0.1 g/L; format: functional; summary of the method: as §1
Mus musculus [8] = test: Toxicity in mice when dispersed in Pluronic F-68 in […] aqueous NaCl of 15 g/3.73g per L at the concentration of 371 mg/kg body weight; format: functional
Summary of the method: (§4)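 Single tail-vein injection into mice of about 20 g, about 0.5 mL (25 mL/kg body weight) per animal. The test article was a solution or dispersion of surfactant in Pluronic F-68, given as g compound/g Pluronic per L, in 9‰ aqueous NaCl. Symptoms, behavior, mortality and body-weight gain were recorded for 80 days after injection. Survival was reported as survivors/injected in a series of 10 mice.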

[9] = Growth inhibition towards Namalva Lymphoblastoid Cell Culture at the concentration of 0.1 g/L and after detoxification on anionic exchanger; format: functional; summary of the method: as §1
Mus musculus [10] = test: Toxicity in mice when dispersed in Pluronic F-68 in […] aqueous NaCl of 0.1 g and at the concentration of 2,mg/Kg body weight; format: functional; summary of the method: as §4
Mus musculus [11] = test: Toxicity in mice when dispersed in Pluronic F-68 in […] aqueous NaCl of 40 g/10 g per L at the concentration of 1034 mg/kg body weight; format: functional
[12] = Hemolytic effect on human red blood cells when dispersed in Pluronic F-68 at the concentration of 20 g/5 g per L; format: functional; summary of the method: as §3
Mus musculus [13] = test: Toxicity in mice when dispersed in Pluronic F-68 in […] aqueous NaCl of 20 g/5 g per L at the concentration of 491 mg/kg body weight; format: functional; summary of the method: as §4
[14] = Viability inhibition towards Namalva Lymphoblastoid Cell Culture at the concentration of 0.1 g/L and after detoxification on anionic exchanger; format: functional; summary of the method: as §1
[15] = Hemolytic effect on human red blood cells when dispersed in Pluronic F-68 at the concentration of 10 g/2.5g per L; format: functional; summary of the method: as §3
[16] = Growth and viability inhibition towards Namalva Lymphoblastoid Cell Culture after resowing at the concentration of 0.1 g/L; format: functional; summary of the method: as §2
[17] = Viability inhibition towards Namalva Lymphoblastoid Cell Culture at the concentration of 0.2 g/L; format: functional; summary of the method: as §1
Mus musculus [18] = test: Toxicity in mice when dispersed in Pluronic F-68 in […] aqueous NaCl of 42 g/22 g per L at the concentration of 1035 mg/kg body weight; format: functional; summary of the method: as §4
[19] = Percent hemolysis for an erythrocyte suspension at 1% hemocrait at the concentration of 10 g/ L; format: functional, Homo sapiens
Summary of the method: (§5)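 Washed human red cells at 1% hematocrit (8-9 × 10^7 cells/mL) in phosphate saline pH 7.4 were mixed 1:1 with surfactant/Pluronic F-68 dispersion in 9‰ NaCl and shaken 1 h at 37 °C. After centrifugation, supernatant hemoglobin was read at 540 nm. % hemolysis = 100 (OD_test − OD_NaCl)/(OD_H2O − OD_NaCl), with 9‰ NaCl as the 0% control and water as the 100% control.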

[20] = Growth inhibition towards Namalva Lymphoblastoid Cell Culture at the concentration of 0.05 g/L after dispersion in pluronic F-68; format: functional; settings: in the assay text read “concentration of 0.1 g/L” for “concentration of 0.05 g/L”; summary of the method: as §1
Mus musculus [21] = test: Toxicity in mice when dispersed in Pluronic F-68 in […] aqueous NaCl of 50 g/15 g per L at the concentration of 1187 mg/kg body weight; format: functional; summary of the method: as §4
[22] = Growth and viability inhibition towards Namalva Lymphoblastoid Cell Culture at the concentration of 0.05 g/L after dispersion in pluronic F-68; format: functional
Mus musculus [23] = test: Toxicity in mice when dispersed in Pluronic F-68 in […] aqueous NaCl of 20 g/10 g per L at the concentration of 455,mg/Kg body weight; format: functional; summary of the method: as §4
[24] = Percent hemolysis for an erythrocyte suspension at 1% hemocrait at the concentration of 20 g/10 g per L; format: functional, Homo sapiens; summary of the method: as §5
[25] = Hemolytic effect on human red blood cells when dispersed in Pluronic F-68 at the concentration of 20 g/10 g per L; format: functional; summary of the method: as §3
[26] = Percent hemolysis for an erythrocyte suspension at 1% hemocrait at the concentration of 10 g/1g per L; format: functional, Homo sapiens; summary of the method: as §5
[27] = Viability inhibition towards Namalva Lymphoblastoid Cell Culture at the concentration of 0.05 g/L after dispersion in pluronic F-68; format: functional; summary of the method: as §1
[28] = Hemolytic effect on human red blood cells when dispersed in Pluronic F-68 at the concentration of 40 g/20 g per L; format: functional; summary of the method: as §3
[29] = Percent hemolysis for an erythrocyte suspension at 1% hemocrait at the concentration of 20 g/ L; format: functional, Homo sapiens; summary of the method: as §5
[30] = Hemolytic effect on human red blood cells when dispersed in Pluronic F-68 at the concentration of 10 g/1g per L; format: functional; summary of the method: as §3
Mus musculus [31] = test: Toxicity in mice when dispersed in Pluronic F-68 in […] aqueous NaCl of 0.1 g at the concentration of 2,mg/Kg body weight; format: functional; summary of the method: as §4
[32] = Hemolytic effect on human red blood cells when dispersed in Pluronic F-68 at the concentration of 20 g/1 g per L; format: functional; summary of the method: as §3
[33] = Hemolytic effect on human red blood cells when dispersed in Pluronic F-68 at the concentration of 1 g/0.05 g per L; format: functional; summary of the method: as §3
[34] = Percent hemolysis for an erythrocyte suspension at 1% hemocrait at the concentration of 1 g/0.05 g per L; format: functional, Homo sapiens; summary of the method: as §5
Mus musculus [35] = test: Toxicity in mice when dispersed in Pluronic F-68 in […] aqueous NaCl of 20 g/10 g per L at the concentration of 443 mg/kg body weight; format: functional; summary of the method: as §4
[36] = Hemolytic effect on human red blood cells when dispersed in Pluronic F-68 at the concentration of 10 g/5g per L; format: functional; summary of the method: as §3
[37] = Percent hemolysis for an erythrocyte suspension at 1% hemocrait at the concentration of 1 g/L; format: functional, Homo sapiens; summary of the method: as §5

solubility [1]: 500 µg/mL (≈ 1050 µM)
SMILES: O=C(CCC(F)(F)C(F)(F)C(F)(F)C(F)(F)C(F)(F)F)OCC(O)C(O)C(O)CO (stereo not given)

SMILES: OCC(O)C(O)C(O)COC/C=C/C(F)(F)C(F)(F)C(F)(F)C(F)(F)C(F)(F)C(F)(F)F (stereo not given)
Growth [2]: 86%
Resowing [3]: 105%
Activity [4]: 78.4 mM
Growth [5]: 23%
Resowing [6]: 95%
Viability [7]: 80%
Survival ratio (Mus musculus [8]): 10
Growth [9]: 78%
Survival ratio (Mus musculus [10]): 10
Survival ratio (Mus musculus [11]): 0
Activity [12]: 39.2 mM
Survival ratio (Mus musculus [13]): 8
Viability [14]: 93%
Activity [15]: 19.6 mM
Resowing [16]: 96%
solubility [1]: < 1000 µg/mL
Viability [17]: 98%

solubility [1]: < 10 µg/mL
SMILES: O=C(CCC(F)(F)C(F)(F)C(F)(F)C(F)(F)C(F)(F)C(F)(F)C(F)(F)C(F)(F)F)OCC(O)C(O)C(O)CO (stereo not given)

SMILES: OCC(O)C(O)C(O)COC/C=C/C(F)(F)C(F)(F)C(F)(F)C(F)(F)C(F)(F)C(F)(F)C(F)(F)C(F)(F)F (stereo not given)
Survival ratio (Mus musculus [18]): 8
Hemolysis [19]: 0%
Growth [20]: 108%
Growth [5]: 78%
Viability [7]: 97%
Survival ratio (Mus musculus [21]): 5
Resowing [22]: 115%
Survival ratio (Mus musculus [23]): 10
Hemolysis [24]: 0%
Activity [25]: 32.8 mM
Hemolysis [26]: 0%
Viability [27]: 98%
Activity [28]: 65.6 mM
Resowing [16]: 100%
solubility [1]: 50 µg/mL (≈ 81.9 µM)
Hemolysis [29]: 0%
Activity [30]: 16.4 mM

SMILES: OCC(O)C(O)C(O)COC/C=C/C(F)(F)C(F)(F)C(F)(F)C(F)(F)F (stereo not given)
Survival ratio (Mus musculus [31]): 10
Resowing [3]: 105%
Growth [5]: 32%
Viability [7]: 87%
Growth [9]: 125%
Activity [32]: 48.7 mM
Activity [33]: 2.4 mM
Hemolysis [34]: 0%
Survival ratio (Mus musculus [35]): 9
Viability [14]: 95%
Activity [36]: 24.4 mM
Resowing [16]: 106%
solubility [1]: < 5000 µg/mL
Hemolysis [37]: 0%
